# Results published in ChEMBL document CHEMBL3870321, “Substituted 4-morpholine N-arylsulfonamides as γ-secretase inhibitors” (Eur J Med Chem, 2016).
# Assays:
# [1] = Inhibition of gamma-secretase in HEK293 cells expressing human APP Swedish/London mutant assessed as reduction in amyloid beta 40 level after 5 hrs by sandwich immunoassay; assay type: cell-based; details: HEK293, 5 h
# How it was run: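 HEK293 cells stably transfected with human APP cDNA carrying Swedish and London mutations were exposed to inhibitor for 5 h. Aβ40 in conditioned medium was measured by MSD sandwich immunoassay (TAG-G2-10/biotin-4G8). IC50 came from a four-parameter variable-slope nonlinear fit, with duplicate or triplicate measurements per experiment.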
# Cytochrome P450 3A4 [2] = target: T1, Cytochrome P450 3A4 (Homo sapiens, UniProt P08684); assay: Inhibition of recombinant human CYP3A4 expressed in baculovirus infected insect cells preincubated for 30 mins using fluorescent substrate; assay type: ADME
# T1 sequence (P08684 whole entry): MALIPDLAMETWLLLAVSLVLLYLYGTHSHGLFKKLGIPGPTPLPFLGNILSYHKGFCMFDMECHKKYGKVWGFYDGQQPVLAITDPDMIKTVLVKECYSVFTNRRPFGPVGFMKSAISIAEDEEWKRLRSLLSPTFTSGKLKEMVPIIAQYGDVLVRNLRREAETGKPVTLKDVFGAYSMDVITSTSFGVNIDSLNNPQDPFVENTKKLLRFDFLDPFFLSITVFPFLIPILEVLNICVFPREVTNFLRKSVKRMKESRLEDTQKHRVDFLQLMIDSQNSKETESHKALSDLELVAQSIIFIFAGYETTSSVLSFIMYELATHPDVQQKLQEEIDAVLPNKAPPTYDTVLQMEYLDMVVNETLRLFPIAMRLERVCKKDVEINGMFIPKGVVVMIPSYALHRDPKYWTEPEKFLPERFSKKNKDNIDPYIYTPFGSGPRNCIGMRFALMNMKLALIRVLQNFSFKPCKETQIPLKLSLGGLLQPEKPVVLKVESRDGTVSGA
# Cytochrome P450 3A4 [3] = target: T1, Cytochrome P450 3A4; assay: Inhibition of recombinant human CYP3A4 expressed in baculovirus infected insect cells using fluorescent substrate; assay type: ADME
# [4] = AUC (0 to 6 hrs) in Sprague-Dawley rat at 30 mg/kg, po by LC-MS/MS analysis; assay type: ADME, organism-based; set-up: dose 30 mg/kg, time < 6 hr, route oral; details: in vivo
# How it was run: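 Two fasted male Sprague-Dawley rats per compound, femoral-artery cannulated, were dosed orally in 0.5% methylcellulose. Serial heparinized blood was taken at 0.5, 1, 2, 3, 4 and 6 h, and plasma was stored at -20 °C. Compound levels were measured by LC-MS/MS using compound-specific SRM transitions from [MH]+, and AUC was taken over 0–6 h.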
# Cytochrome P450 3A4 [5] = target: T1, Cytochrome P450 3A4; assay: Inhibition of CYP3A4 (unknown origin); assay type: ADME
# How it was run: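 Recombinant CYP3A4 was co-incubated with compound, and fluorescent product formed from a […] coumarin or fluorescein substrate was read out. Values are means of two experiments.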
# Cytochrome P450 3A4 [6] = target: T1, Cytochrome P450 3A4; assay: Inhibition of CYP3A4 (unknown origin) preincubated with enzyme; assay type: ADME
# How it was run: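 Recombinant CYP3A4 was pre-incubated with compound, and data were collected 30 min after the compound was combined with enzyme. Read-out was fluorescent product formed from a […] substrate. Values are means of two experiments.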
# [7] = Inhibition of gamma-secretase in HEK293 cells expressing APP London mutant assessed as reduction in amyloid beta 40 level after 5 hrs by immunoassay; details: Homo sapiens, HEK293, 5 h
# Mus musculus = assay: In vivo inhibition of gamma-secretase in CRND8 transgenic mouse model of Alzheimers disease expressing APP Swedish/Indiana familial mutant assessed as reduction in amyloid beta 40 level in plasma at 30 mg/kg administered as single dose via oral gavage after 3 hrs by sandwich immunoassay; assay type: functional
# How it was run: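 Transgenic CRND8 mice (5–7 weeks, male and female, counterbalanced, singly housed) received a single oral gavage dose in 20% hydroxypropyl-β-cyclodextrin. Mice were killed by CO2 at 3 h, and EDTA plasma was collected from the posterior vena cava. Plasma Aβ40 was quantified by MSD sandwich immunoassay (biotin-4G8/S-tag G2-10) and compared with a vehicle-only group.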
Structure (SMILES),IC50 [1] [µM],IC50 (Cytochrome P450 3A4 [2]) [µM],IC50 (Cytochrome P450 3A4 [3]) [µM],AUC(0-t) at 6 h [4] [ng·h/mL],IC50 (Cytochrome P450 3A4 [5]) [µM],IC50 (Cytochrome P450 3A4 [6]) [µM],IC50 [7] [µM],inhibition in vivo at 30 mg/kg (Mus musculus) [%]
CC(=O)N1C2CCC1CN(C(=O)CC1([C@H]3COC[C@@H](C4CC4)N3S(=O)(=O)c3ccc(Cl)cc3)CC1)C2,0.018,4.3,30,–,–,–,–,–
O=C(CC1([C@H]2COC[C@@H](C3CC3)N2S(=O)(=O)c2ccc(Cl)cc2)CC1)N1CC2CCC(C1)N2CCO,0.006,< 0.4,> 30,2730,–,–,–,–
O=C(CC1([C@H]2CO[C@H]3CCC[C@H]3N2S(=O)(=O)c2ccc(Cl)cc2)CC1)N1CC[C@@H](CO)C1,0.018,30,30,–,–,–,–,–
O=C(C(O)C1([C@H]2COC[C@@H](C3CC3)N2S(=O)(=O)c2ccc(Cl)cc2)CC1)N1CC2CCC(C1)N2 (stereo not given in full),0.01,9,> 30,254,–,–,–,–
O=C(CC1([C@H]2COC[C@@H](C3CC3)N2S(=O)(=O)c2ccc(Cl)cc2)CC1)N1CC2CCC(C1)N2,0.0035,–,–,1160,–,–,–,–
O=S(=O)(c1ccc(Cl)cc1)N1[C@H](c2cccc(F)c2)CCC[C@@H]1C1(O)CC1,–,–,–,–,< 0.9,< 0.5,0.316,–
O=C(CC1([C@H]2COC[C@@H](C3CC3)N2S(=O)(=O)c2ccc(F)cc2)CC1)N1CCN(CCO)CC1,0.032,6.9,> 30,1970,–,–,–,–
C[C@H]1CN(C(C)(C)CO)CCN1C(=O)CC1([C@H]2COC[C@@H](C3CC3)N2S(=O)(=O)c2ccc(F)cc2)CC1,0.014,2.2,> 30,–,–,–,–,–
O=C(CC1([C@H]2COC[C@@H](C3CC3)N2S(=O)(=O)c2ccc(Cl)cc2)CC1)N1C2CCC1CC(N1CCCCC1)C2 (stereo not given in full),0.012,2,> 30,1290,–,–,–,–
O=C(CC1([C@H]2CO[C@H]3CCC[C@H]3N2S(=O)(=O)c2ccc(Cl)cc2)CC1)N1CC[C@@H](O)C1,0.016,> 30,> 30,–,–,–,–,–
CC(=O)N1CCN(C(=O)CC2([C@H]3COC[C@@H](C4CC4)N3S(=O)(=O)c3ccc(F)cc3)CC2)CC1,0.067,17,30,3160,–,–,–,–
O=C(CC1([C@H]2CO[C@H]3CCC[C@H]3N2S(=O)(=O)c2ccc(Cl)cc2)CC1)N1CCC(N2CCCCC2)CC1,0.0017,8,21,–,–,–,–,–
O=C(CC1([C@H]2COC[C@@H](C3CC3)N2S(=O)(=O)c2ccc(F)cc2)CC1)N1CCC(N2CCCCC2)CC1,0.03,1.5,> 30,575,–,–,–,–
O=S(=O)(c1ccc(Cl)cc1)N1[C@@H](CO)CCC[C@H]1c1cccc(F)c1,–,–,–,–,13.9,30,0.671,–
O=C(C(O)C1([C@H]2COC[C@@H](C3CC3)N2S(=O)(=O)c2ccc(Cl)cc2)CC1)N1C2CCC1CC(N1CCCCC1)C2 (stereo not given in full),0.024,> 30,> 30,267,–,–,–,–
O=C(CC1([C@H]2CO[C@H]3CCC[C@H]3N2S(=O)(=O)c2ccc(Cl)cc2)CC1)N1CCC(CO)CC1,0.0018,30,30,36,–,–,–,–
CC(C)(CO)N1CCN(C(=O)CC2([C@H]3COC[C@@H](C4CC4)N3S(=O)(=O)c3ccc(Cl)cc3)CC2)CC1,0.0059,1.9,> 30,464,–,–,–,89
